In ChEMBL document CHEMBL2062435, “Synthesis and in vitro antibacterial activity of gemifloxacin derivatives containing a substituted benzyloxime moiety” (2012):

Assays:
Format in all cases: functional
Staphylococcus aureus [1] = test: Antimicrobial activity against Staphylococcus aureus ATCC […] after 18-24 hrs by two-fold serial dilution method
Summary of the method: (§1)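 Agar-medium twofold serial dilution against Gram-positive and Gram-negative strains; MIC taken as the lowest compound concentration giving complete inhibition of bacterial growth after incubation at 35 °C for 18-24 h.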

Staphylococcus aureus [2] = test: Antimicrobial activity against extended spectrum beta-lactamases-producing methicillin-resistant Staphylococcus aureus 10-11 after 18-24 hrs by two-fold serial dilution method
Summary of the method: (§2)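 Agar twofold serial dilution MIC against clinical isolates. MIC was taken as the lowest concentration giving complete inhibition of bacterial growth after incubation at 35 °C for 18-24 h.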

Staphylococcus aureus [3] = test: Antimicrobial activity against extended spectrum beta-lactamases-producing methicillin-resistant Staphylococcus aureus 10-15 after 18-24 hrs by two-fold serial dilution method; summary of the method: as §2
Staphylococcus aureus [4] = test: Antimicrobial activity against extended spectrum beta-lactamases-producing methicillin-sensitive Staphylococcus aureus 10-14 after 18-24 hrs by two-fold serial dilution method; summary of the method: as §1
[5] = tested on: Staphylococcus epidermidis; test: Antimicrobial activity against extended spectrum beta-lactamases-producing methicillin-resistant Staphylococcus epidermidis 10-13 after 18-24 hrs by two-fold serial dilution method; summary of the method: as §2
[6] = tested on: Staphylococcus epidermidis; test: Antimicrobial activity against extended spectrum beta-lactamases-producing methicillin-sensitive Staphylococcus epidermidis 10-11 after 18-24 hrs by two-fold serial dilution method; summary of the method: as §1
[7] = tested on: Staphylococcus epidermidis; test: Antimicrobial activity against extended spectrum beta-lactamases-producing methicillin-sensitive Staphylococcus epidermidis 10-13 after 18-24 hrs by two-fold serial dilution method; summary of the method: as §1
[8] = tested on: Staphylococcus epidermidis; test: Antimicrobial activity against extended spectrum beta-lactamases-producing methicillin-sensitive Staphylococcus epidermidis 10-15 after 18-24 hrs by two-fold serial dilution method; summary of the method: as §1
Enterococcus faecalis [9] = test: Antimicrobial activity against Enterococcus faecalis 10-5 after 18-24 hrs by two-fold serial dilution method; summary of the method: as §1
Enterococcus faecalis [10] = test: Antimicrobial activity against Enterococcus faecalis 10-6 after 18-24 hrs by two-fold serial dilution method; summary of the method: as §1
Enterococcus faecalis [11] = test: Antimicrobial activity against Enterococcus faecalis 10-7 after 18-24 hrs by two-fold serial dilution method; summary of the method: as §1
Enterococcus faecium [12] = test: Antimicrobial activity against Enterococcus faecium 10-9 after 18-24 hrs by two-fold serial dilution method; summary of the method: as §1
Escherichia coli [13] = test: Antimicrobial activity against Escherichia coli 10-1 after 18-24 hrs by two-fold serial dilution method; summary of the method: as §1
Escherichia coli [14] = test: Antimicrobial activity against Escherichia coli 10-2 after 18-24 hrs by two-fold serial dilution method; summary of the method: as §1
Escherichia coli [15] = test: Antimicrobial activity against Escherichia coli 10-3 after 18-24 hrs by two-fold serial dilution method; summary of the method: as §1
Escherichia coli [16] = test: Antimicrobial activity against extended spectrum beta-lactamases-producing Escherichia coli 10-4 after 18-24 hrs by two-fold serial dilution method; summary of the method: as §1
Klebsiella pneumoniae [17] = test: Antimicrobial activity against extended spectrum beta-lactamases-producing Klebsiella pneumoniae 10-1 after 18-24 hrs by two-fold serial dilution method; summary of the method: as §1
Klebsiella pneumoniae [18] = test: Antimicrobial activity against extended spectrum beta-lactamases-producing Klebsiella pneumoniae 10-3 after 18-24 hrs by two-fold serial dilution method; summary of the method: as §1
Klebsiella pneumoniae [19] = test: Antimicrobial activity against Klebsiella pneumoniae 10-4 after 18-24 hrs by two-fold serial dilution method; summary of the method: as §1
Pseudomonas aeruginosa [20] = test: Antimicrobial activity against Pseudomonas aeruginosa 10-12 after 18-24 hrs by two-fold serial dilution method; summary of the method: as §1
Pseudomonas aeruginosa [21] = test: Antimicrobial activity against extended spectrum beta-lactamases-producing Pseudomonas aeruginosa 10-5 after 18-24 hrs by two-fold serial dilution method; summary of the method: as §1
Pseudomonas aeruginosa [22] = test: Antimicrobial activity against extended spectrum beta-lactamases-producing Pseudomonas aeruginosa 10-15 after 18-24 hrs by two-fold serial dilution method; summary of the method: as §1
Pseudomonas aeruginosa [23] = test: Antimicrobial activity against extended spectrum beta-lactamases-producing Pseudomonas aeruginosa 10-18 after 18-24 hrs by two-fold serial dilution method; summary of the method: as §1
Staphylococcus aureus [24] = test: Antimicrobial activity against methicillin-resistant Staphylococcus aureus clinical isolate after 18-24 hrs by two-fold serial dilution method; summary of the method: as §2
[25] = tested on: Staphylococcus epidermidis; test: Antimicrobial activity against methicillin-resistant Staphylococcus epidermidis clinical isolate after 18-24 hrs by two-fold serial dilution method
Staphylococcus aureus [26] = test: Ratio of levofloxacin MIC to compound MIC for Staphylococcus aureus ATCC […] after 18-24 hrs by two-fold serial dilution method
[27] = tested on: Staphylococcus epidermidis; test: Ratio of levofloxacin MIC to compound MIC for extended spectrum beta-lactamases-producing methicillin-sensitive Staphylococcus epidermidis 10-13 after 18-24 hrs by two-fold serial dilution method
Summary of the method: (§3)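 MICs were determined by the standard twofold serial dilution method on agar media against the test strains, with levofloxacin run as a reference. MIC is the lowest concentration giving complete inhibition of bacterial growth after 18–24 h incubation at 35 °C. The ratio is levofloxacin MIC divided by test-compound MIC.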

[28] = tested on: Staphylococcus epidermidis; test: Ratio of levofloxacin MIC to compound MIC for extended spectrum beta-lactamases-producing methicillin-sensitive Staphylococcus epidermidis 10-15 after 18-24 hrs by two-fold serial dilution method; summary of the method: as §3
Enterococcus faecalis [29] = test: Ratio of levofloxacin MIC to compound MIC for Enterococcus faecalis 10-6 after 18-24 hrs by two-fold serial dilution method
Enterococcus faecalis [30] = test: Ratio of levofloxacin MIC to compound MIC for Enterococcus faecalis 10-7 after 18-24 hrs by two-fold serial dilution method
Enterococcus faecium [31] = test: Ratio of levofloxacin MIC to compound MIC for Enterococcus faecium 10-5 after 18-24 hrs by two-fold serial dilution method
Enterococcus faecium [32] = test: Ratio of levofloxacin MIC to compound MIC for Enterococcus faecium 10-9 after 18-24 hrs by two-fold serial dilution method
Streptococcus pneumoniae [33] = test: Ratio of levofloxacin MIC to compound MIC for extended spectrum beta-lactamases-producing Streptococcus pneumoniae 10-1 after 18-24 hrs by two-fold serial dilution method
Streptococcus pneumoniae [34] = test: Ratio of levofloxacin MIC to compound MIC for extended spectrum beta-lactamases-producing Streptococcus pneumoniae 10-4 after 18-24 hrs by two-fold serial dilution method; summary of the method: as §3
Staphylococcus aureus [35] = test: Ratio of gemifloxacin MIC to compound MIC for extended spectrum beta-lactamases-producing methicillin-sensitive Staphylococcus aureus 10-13 after 18-24 hrs by two-fold serial dilution method
Staphylococcus aureus [36] = test: Ratio of gemifloxacin MIC to compound MIC for extended spectrum beta-lactamases-producing methicillin-sensitive Staphylococcus aureus 10-14 after 18-24 hrs by two-fold serial dilution method
[37] = tested on: Staphylococcus epidermidis; test: Ratio of gemifloxacin MIC to compound MIC for extended spectrum beta-lactamases-producing methicillin-sensitive Staphylococcus epidermidis 10-15 after 18-24 hrs by two-fold serial dilution method
Enterococcus faecalis [38] = test: Ratio of gemifloxacin MIC to compound MIC for Enterococcus faecalis 10-5 after 18-24 hrs by two-fold serial dilution method
Enterococcus faecalis [39] = test: Ratio of gemifloxacin MIC to compound MIC for Enterococcus faecalis 10-7 after 18-24 hrs by two-fold serial dilution method
Enterococcus faecium [40] = test: Ratio of gemifloxacin MIC to compound MIC for Enterococcus faecium 10-5 after 18-24 hrs by two-fold serial dilution method
Enterococcus faecium [41] = test: Ratio of gemifloxacin MIC to compound MIC for Enterococcus faecium 10-9 after 18-24 hrs by two-fold serial dilution method
Streptococcus pneumoniae [42] = test: Ratio of gemifloxacin MIC to compound MIC for extended spectrum beta-lactamases-producing Streptococcus pneumoniae 10-4 after 18-24 hrs by two-fold serial dilution method

For `COc1ccc(OC)c(CO/N=C2\CN(c3nc4c(cc3F)c(=O)c(C(=O)O)cn4C3CC3)CC2CN)c1.CS(=O)(=O)O` (racemic), the MIC (Staphylococcus aureus [1]) was less than 0.008 µg/mL, the MIC (Staphylococcus aureus [2]) was 1 µg/mL and the MIC (Staphylococcus aureus [3]) was 0.125 µg/mL. For the same compound, the MIC (Staphylococcus aureus [4]) was 0.03 µg/mL, the MIC [5] was 0.25 µg/mL and the MIC [6] was 0.25 µg/mL. For the same compound, the MIC [7] was 0.03 µg/mL, the MIC [8] was 4 µg/mL and the MIC (Enterococcus faecalis [9]) was 0.25 µg/mL. The MIC (Enterococcus faecalis [10]) was 4 µg/mL, the MIC (Enterococcus faecalis [11]) was 0.25 µg/mL and the MIC (Enterococcus faecium [12]) was 4 µg/mL. For the same compound, the MIC (Escherichia coli [13]) was greater than 128 µg/mL, the MIC (Escherichia coli [14]) was greater than 128 µg/mL and the MIC (Escherichia coli [15]) was greater than 128 µg/mL. The MIC (Escherichia coli [16]) was greater than 128 µg/mL, the MIC (Klebsiella pneumoniae [17]) was greater than 128 µg/mL and the MIC (Klebsiella pneumoniae [18]) was greater than 128 µg/mL. The MIC (Klebsiella pneumoniae [19]) was greater than 128 µg/mL, the MIC (Pseudomonas aeruginosa [20]) was greater than 128 µg/mL and the MIC (Pseudomonas aeruginosa [21]) was greater than 128 µg/mL. It also gave an MIC (Pseudomonas aeruginosa [22]) greater than 128 µg/mL, an MIC (Pseudomonas aeruginosa [23]) greater than 128 µg/mL and an MIC50 (Staphylococcus aureus [24]) of 0.5 µg/mL. It also gave an MIC90 (Staphylococcus aureus [24]) of 1 µg/mL, an MIC50 [25] of 0.25 µg/mL and an MIC90 [25] of 4 µg/mL. For the same compound, the Ratio (Staphylococcus aureus [26]) was 8, the Ratio [27] was 8 and the Ratio [28] was 8. The Ratio (Enterococcus faecalis [29]) was 8, the Ratio (Enterococcus faecalis [30]) was 8 and the Ratio (Enterococcus faecium [31]) was 8. It also gave a Ratio (Enterococcus faecium [32]) of 8, a Ratio (Streptococcus pneumoniae [33]) of 8 and a Ratio (Streptococcus pneumoniae [34]) of 8. It also gave a Ratio (Staphylococcus aureus [35]) of 2, a Ratio (Staphylococcus aureus [36]) of 2 and a Ratio [37] of 2. It also gave a Ratio (Enterococcus faecalis [38]) of 2, a Ratio (Enterococcus faecalis [39]) of 2 and a Ratio (Enterococcus faecium [40]) of 2. It also gave a Ratio (Enterococcus faecium [41]) of 2 and a Ratio (Streptococcus pneumoniae [42]) of 2.
